Source: PubChem
CYP2C9 inh: blockers of cytochrome P450 2C9 activity – biochemical, luminescence, ADME assay, primary screen. P11712. CYP2C9 Supersomes, luciferin-H conversion. inhibition, % at 5 µM. 96,000 compounds, 20% hits. AID 777, 2007;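 active means blocking of liver enzyme CYP2C9 beyond about 50% at 5 µM, limit read from the data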
Target sequence (P11712 whole entry, looked up): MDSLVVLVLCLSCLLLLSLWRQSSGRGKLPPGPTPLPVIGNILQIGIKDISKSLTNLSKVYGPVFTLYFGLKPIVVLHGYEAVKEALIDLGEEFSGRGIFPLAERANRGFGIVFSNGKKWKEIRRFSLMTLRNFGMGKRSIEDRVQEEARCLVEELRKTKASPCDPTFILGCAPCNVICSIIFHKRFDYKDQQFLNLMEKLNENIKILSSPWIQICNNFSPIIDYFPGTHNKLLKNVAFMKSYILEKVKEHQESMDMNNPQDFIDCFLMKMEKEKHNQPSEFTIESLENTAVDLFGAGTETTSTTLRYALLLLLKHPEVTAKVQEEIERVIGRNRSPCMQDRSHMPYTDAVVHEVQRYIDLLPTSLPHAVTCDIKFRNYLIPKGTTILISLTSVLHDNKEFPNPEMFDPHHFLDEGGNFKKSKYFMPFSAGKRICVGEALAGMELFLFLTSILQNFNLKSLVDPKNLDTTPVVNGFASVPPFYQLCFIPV
Ecoli WT expand: growth inhibitors of wild-type E. coli, primary screen, strain BW25113, expanded library, OD600. OD600 absorbance. growth inhibition, % at 100 µM. 98,000 compounds, 0.15% hits;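 active means growth inhibition above about 50% at one test dose, limit read from the data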;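 further: growth measured after 20 h incubation at 37 °C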
Ecoli tolC: growth inhibitors of E. coli tolC mutant, primary screen, strain BW25113 ΔtolC::kan, 384-well; OD615; 65,000 compounds, 2.2% hits; AID 573, 2007; growth inhibition, % at 10 µM (by protocol);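 active means growth inhibition at or above a cutoff equal to the mean over every tested compound plus 3 SD, cut at about 60% in these data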;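 further: growth measured after 20 h incubation at 37 °C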
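test system = E. coli BW25113 ΔtolC::kan bacteria | medium = LB with kanamycin 50 µg/mL | signal = OD at 615 nm | schedule = 37 °C, 20 h exposure | evaluation = % inhibition of E. coli growth | compound dosing = one dose of 10 µM final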
CYP2C9 activ: human CYP2C9 activators, primary screen, biochemical, luminescence. Cytochrome P450 2C9 (Homo sapiens), P11712. activation factor at 5 µM. 96,000 compounds, 1.4% hits. AID 1024, 2008. recombinant CYP2C9, luciferin-H conversion; stronger effect = higher value; factor 1 = untreated enzyme, 0 = blocked;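 active means activation factor of 2 or more for CYP2C9 at a 5 µM dose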
CYP2C19 inh: blockers of cytochrome P450 2C19 activity – biochemical, luminescence, ADME assay, primary screen | CYP2C19 Supersomes, luciferin-H EGE luminescence, 30 min | inhibition, % at 5 µM | 96,000 compounds, 21% hits | AID 778, 2007;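 active means CYP2C19 inhibition above a set limit at 5 µM in the primary screen, cut at about 50% in these data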
CYP2C19 act: human CYP2C19 activators, primary screen, biochemical, luminescence; activation factor at 5 µM; 96,000 tested, under 10 active; Cytochrome P450 2C19 (Homo sapiens), P33261; recombinant CYP2C19, luciferin-H EGE luminescence; stronger effect = higher value; 0 = fully inhibited enzyme, 1 = untreated enzyme;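 active means activation factor of at least 2 at 5 µM in the primary screen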
A number is an active result; i = inactive; nt = no result given. Only some compounds are listed: those with a hit (about 29% of all), similar ones and a draw of the others.

SMILES	CYP2C9 inh	Ecoli WT expand	Ecoli tolC	CYP2C9 activ	CYP2C19 inh	CYP2C19 act
CCNC(=O)C1(c2ccccc2)CCCC1	i	i	i	i	i	i
COC(=O)c1ccc(NC(=O)c2cccc(Cl)c2)o1	i	i	nt	i	i	i
CCOC(=O)C1=C(C)n2c(s/c(=C/c3cccc([N+](=O)[O-])c3)c2=O)=NC1c1ccc(O)c(OC)c1 (stereo unspecified)	67	i	nt	i	55	i
COc1ccc(CC(=O)OCc2cc3ccccc3[nH]c2=O)cc1	i	i	i	i	i	i
COc1ccc(C2CC(c3c(Cl)cccc3Cl)n3nc(N)nc3N2)cc1 (stereo unspecified)	i	i	i	i	62	i
COc1ccc(-c2nnc(NC(=O)C(C)C)o2)cc1	i	i	i	i	i	i
O=Nc1c(O)n(Cc2ccc(Cl)cc2)c2ccccc12	90	i	nt	i	84	i
Cc1ccc(-n2c(CSc3nc(C)cc(C)n3)nnc2SCC(=O)N2CCCC2)cc1	i	i	i	i	i	i
C=CCn1c(SCC(=O)NCc2ccco2)nnc1-c1ccc2ccccc2n1	59	i	i	i	i	i
COc1ccc(N(Cc2cc(=O)[nH]c3ccccc23)C(=O)c2ccco2)cc1	62.7	i	i	i	i	i
CCOc1ccccc1NC(=O)Nc1cccc(C(C)=O)c1	i	i	nt	i	i	i
Cc1cc(C)n(CC(=O)O)n1	nt	nt	i	nt	nt	nt
COc1ccc(C(=O)N(CC2CCCO2)C(C(=O)NC2CCCC2)c2ccc(Cl)cc2)cc1OC (stereo unspecified)	i	i	nt	i	i	i
CCOC(=O)C1=C(C)NC(=O)NC1c1ccc2c(c1)OCCO2 (stereo unspecified)	i	i	i	i	i	i
COc1ccc(CN2CCC(C(=O)NCCc3ccc(OC)c(OC)c3)CC2)c(OC)c1	i	i	nt	i	i	i
CC1CCCCC1NC(=O)CSc1nc2ccccc2c(=O)n1Cc1ccco1 (stereo unspecified)	i	nt	i	i	i	i
COc1ccc(C(=O)C(CN2CCOCC2)c2ccccc2)cc1F (stereo unspecified)	i	i	78	i	i	i
COc1cccc(C2CC(c3ccccc3OC)n3ncnc3N2)c1 (stereo unspecified)	66	i	i	i	96	i
Nc1ccnc(C(F)(F)F)c1C(=O)c1ccccc1	i	i	i	i	i	i
Cc1ccc(OCC(=O)NC2=NCCS2)cc1	i	i	nt	i	i	i
Cc1ccc(S(=O)(=O)/N=S(/C)c2ccccc2)cc1 (stereo unspecified)	i	i	nt	i	i	i
COCC(=O)NC1CCN(CC(=O)Nc2ccc(OC)cc2[N+](=O)[O-])CC1	i	i	nt	i	i	i
Fc1ccccc1COc1ccc(/C=N/n2cnnc2)cc1	95	i	i	i	97	i
Cc1c(Cl)cccc1N(CC(=O)NC1CCCCC1)S(C)(=O)=O	70.4	i	i	i	i	i
Cc1nc2c(-c3ccccc3)c(C)nn2c(C)c1CCC(=O)NC(C)CCc1ccco1 (stereo unspecified)	i	i	nt	i	52.0	i
SMILES	CYP2C9 inh	Ecoli WT expand	Ecoli tolC	CYP2C9 activ	CYP2C19 inh	CYP2C19 act
Cc1ccc(S(=O)(=O)N(CC(=O)N2CCN(c3ccc(F)cc3)CC2)C2CCCCC2)cc1	52	i	nt	i	i	i
Cc1ccc(C)c(NC(=O)CSc2nnc(-c3ccccc3)n2N)c1	i	i	i	i	62.6	i
CCOC(=O)N1CCN(Cc2cc(=O)oc3ccc(Cl)cc23)CC1	56	i	i	i	73	i
C/C(O)=C(/N=O)C(=O)Nc1ccccc1	i	i	i	i	i	i
Cc1cc(=O)oc(C)c1C(=O)N1CCN(C)CC1	i	i	i	i	i	i
Nc1nc(CSc2ncn(-c3ccccc3)n2)cs1	i	i	i	i	82	i
